Each structure is given as a SMILES string. Where only a bound is given, the exact number is not on record here.

T1 sequence (O15118 23-1278 I1061T limits assumed): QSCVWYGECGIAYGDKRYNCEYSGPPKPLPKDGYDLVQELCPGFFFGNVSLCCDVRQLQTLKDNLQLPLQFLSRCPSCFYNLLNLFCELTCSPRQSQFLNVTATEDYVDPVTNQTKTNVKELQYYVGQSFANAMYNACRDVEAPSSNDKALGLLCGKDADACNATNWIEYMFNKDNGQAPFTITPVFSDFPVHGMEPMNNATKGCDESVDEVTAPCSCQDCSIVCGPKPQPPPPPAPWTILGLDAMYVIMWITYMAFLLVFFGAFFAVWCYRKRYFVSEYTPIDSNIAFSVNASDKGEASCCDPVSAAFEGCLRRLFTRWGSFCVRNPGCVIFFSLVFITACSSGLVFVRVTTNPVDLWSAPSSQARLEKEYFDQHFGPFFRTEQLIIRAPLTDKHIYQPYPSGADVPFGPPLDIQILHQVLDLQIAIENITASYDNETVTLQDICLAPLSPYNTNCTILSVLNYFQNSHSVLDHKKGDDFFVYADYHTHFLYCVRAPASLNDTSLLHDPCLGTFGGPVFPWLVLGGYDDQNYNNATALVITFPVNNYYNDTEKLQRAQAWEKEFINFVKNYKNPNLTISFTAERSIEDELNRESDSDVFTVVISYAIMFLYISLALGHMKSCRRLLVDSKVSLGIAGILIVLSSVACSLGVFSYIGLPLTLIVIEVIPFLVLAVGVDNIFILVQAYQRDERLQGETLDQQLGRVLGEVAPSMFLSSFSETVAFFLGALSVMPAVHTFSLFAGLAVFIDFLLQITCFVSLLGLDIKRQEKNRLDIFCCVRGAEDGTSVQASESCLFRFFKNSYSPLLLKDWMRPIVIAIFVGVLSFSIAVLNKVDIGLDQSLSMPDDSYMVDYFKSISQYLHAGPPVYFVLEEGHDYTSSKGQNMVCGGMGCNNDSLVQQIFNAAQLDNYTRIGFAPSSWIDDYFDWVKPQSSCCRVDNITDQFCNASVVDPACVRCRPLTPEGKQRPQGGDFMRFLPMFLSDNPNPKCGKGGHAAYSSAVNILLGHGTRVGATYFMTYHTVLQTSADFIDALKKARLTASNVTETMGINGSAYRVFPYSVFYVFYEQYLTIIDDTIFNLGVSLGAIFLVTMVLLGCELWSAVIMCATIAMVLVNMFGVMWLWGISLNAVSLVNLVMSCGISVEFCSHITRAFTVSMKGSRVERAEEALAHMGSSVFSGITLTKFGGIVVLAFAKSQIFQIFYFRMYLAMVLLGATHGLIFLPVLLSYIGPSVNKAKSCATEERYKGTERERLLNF

The test addresses T1, NPC intracellular cholesterol transporter 1 [I1061T] (Homo sapiens, UniProt O15118, I1061T).
T1 construct: gene NPC1
Put plainly: Binding affinity to FLAG/tGFP-tagged NPC1 I1061T mutant (unknown origin) expressed in HEK293 cells assessed as localization after 24 hrs by fluorescence microscopy. Summed up:
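HEK293 cells stably expressing NPC1 I1061T-tGFP were exposed to compound for 24 h, fixed, and nuclei stained with Hoechst 33342. In the images, each cell was scored by tGFP pattern: ER 0, mixed ER+vesicle 0.5, vesicular 1. Scores were averaged to give the vesicular-localization percentage, and EC50 was taken from concentration-response. Data are mean ± standard deviation of three independent experiments.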
Take `CCN(CC)C(=O)CO[C@H]1CC[C@@]2(C)C(=CC[C@H]3[C@@H]4CC[C@H]([C@H](C)CCCC(C)(C)O)[C@@]4(C)CC[C@@H]32)C1`: the EC50 was 4800 nM.

For the molecule `CCN(CC)C(=O)CC[C@@H](C)[C@H]1CC[C@H]2[C@@H]3CC=C4C[C@@H](O)CC[C@]4(C)[C@H]3CC[C@]12C`, the EC50 was 1700 nM.

On to `CC(C)CCC[C@@H](C)[C@H]1CC[C@H]2[C@@H]3CC[C@@]4(O)[C@@H](O)[C@@H](O)CC[C@]4(C)[C@H]3CC[C@]12C` [Cholestane-3b,4b,5a-triol], for which the EC50 came out at 4300 nM.

For `CC(C)CCC[C@@H](C)[C@H]1CC[C@H]2[C@@H]3C[C@@H](O)[C@@]4(O)C[C@@H](OCC(N)=O)CC[C@]4(C)[C@H]3CC[C@]12C`, the EC50 came to 840 nM.

Take `CC(C)CCC[C@@H](C)[C@H]1CC[C@H]2[C@@H]3C(=O)C=C4C[C@@H](O)CC[C@]4(C)[C@H]3CC[C@]12C` [CHEBI:64294]: the EC50 was 8700 nM.

Regarding `CC(C)CCC[C@@H](C)[C@H]1CC[C@H]2[C@@H]3C[C@@H](O)[C@@]4(O)C[C@@H](O)CC[C@]4(C)[C@H]3CC[C@]12C` [CHEBI:28082], the EC50 turned out to be 1700 nM.

With `C[C@]12CC[C@H](O)CC1=CC[C@@H]1[C@@H]2CC[C@]2(C)C(=O)CC[C@@H]12` [Prasterone], the EC50 is greater than 10000 nM.

For `CC(C)CCC[C@@H](C)[C@H]1CC[C@H]2[C@@H]3[C@@H](O)C=C4C[C@@H](OCC(=O)N5CCOCC5)CC[C@]4(C)[C@H]3CC[C@]12C`, the EC50 was 360 nM.

Regarding `C[C@H](CNC(=O)c1cc(C(F)(F)F)cc(C(F)(F)F)c1)[C@H]1CC[C@H]2[C@@H]3C[C@@H](O)[C@@]4(O)C[C@@H](OCC(=O)N5CCOCC5)CC[C@]4(C)[C@H]3CC[C@]12C`, the EC50 was 86 nM.

For `CC(C)CCC[C@@H](C)[C@H]1CC[C@H]2[C@@H]3C[C@@H](O)[C@@]4(O)C[C@@H](OCCN5CCOCC5)CC[C@]4(C)[C@H]3CC[C@]12C`, the EC50 came to 1000 nM.

Take `C[C@H](CCC(=O)N(C)C)[C@H]1CC[C@H]2[C@@H]3CC=C4C[C@@H](O)CC[C@]4(C)[C@H]3CC[C@]12C` [(4R)-4-[(1S,2R,5S,10S,11S,14R,15R)-5-hydroxy-2,15-dimethyltetracyclo[8.7.0.0^{2,7}.0^{11,15}]heptadec-7-en-14-yl]-N,N-dimethylpentanamide]: the EC50 is 3100 nM.

As for `CC(C)CC[C@H](O)[C@@H](C)[C@H]1CC[C@H]2[C@@H]3CC=C4C[C@@H](O)CC[C@]4(C)[C@H]3CC[C@]12C` [(1S,2R,5S,10S,11S,14R,15S)-14-[(2S,3S)-3-hydroxy-6-methylheptan-2-yl]-2,15-dimethyltetracyclo[8.7.0.0^{2,7}.0^{11,15}]heptadec-7-en-5-ol], the EC50 turned out to be 2900 nM.

Turning to `CC(C)CCC[C@@H](C)[C@H]1CC[C@H]2[C@@H]3C[C@@H](O)[C@@]4(O)C[C@@H](OCC(=O)N(CCO)CCO)CC[C@]4(C)[C@H]3CC[C@]12C`, the EC50 came out at 560 nM.

With `CC(C)CCC[C@@H](C)[C@H]1CC[C@H]2[C@@H]3CC(=O)[C@H]4C[C@@H](O)CC[C@]4(C)[C@H]3CC[C@]12C` [5alpha-CHOLESTAN-3beta-OL-6-ONE], the EC50 is 3400 nM.

In the case of `CC(C)CCC[C@@H](C)[C@H]1CC[C@H]2[C@@H]3[C@@H](O)C=C4C[C@@H](OC(=O)N5CCOCC5)CC[C@]4(C)[C@H]3CC[C@]12C`, the EC50 was 6100 nM.

`C[C@H](COc1cc(C(F)(F)F)cc(C(F)(F)F)c1)[C@H]1CC[C@H]2[C@@H]3C[C@@H](O)[C@@]4(O)C[C@@H](OCC(=O)N5CCOCC5)CC[C@]4(C)[C@H]3CC[C@]12C`: the EC50 is greater than 10000 nM.

For `C[C@H](CCCC(C)(C)O)[C@H]1CC[C@H]2[C@@H]3C[C@@H](O)[C@@]4(O)C[C@@H](O)CC[C@]4(C)[C@H]3CC[C@]12C`, the EC50 worked out at 1700 nM.

In the case of `CC[C@H](/C=C/[C@@H](C)[C@H]1CC[C@H]2[C@@H]3C[C@@H](O)[C@@]4(O)C[C@@H](OCC(=O)N5CCOCC5)CC[C@]4(C)[C@H]3CC[C@]12C)C(C)C`, the EC50 worked out at 360 nM.

As for `C[C@H](CCCC(C)(C)O)[C@H]1CC[C@H]2[C@@H]3CC=C4C[C@@H](OCC(=O)N(C)C)CC[C@]4(C)[C@H]3CC[C@]12C`, the EC50 came to 1400 nM.

Take `C[C@H](CCCC(C)(C)O)[C@H]1CC[C@H]2[C@@H]3CC=C4C[C@@H](O)CC[C@]4(C)[C@H]3CC[C@]12C` [(1S,2R,5S,10S,11S,14R,15R)-14-[(2R)-6-hydroxy-6-methylheptan-2-yl]-2,15-dimethyltetracyclo[8.7.0.0^{2,7}.0^{11,15}]heptadec-7-en-5-ol]: the EC50 stood at 3300 nM.

Consider `CC(C)C(=O)NC[C@@H](C)[C@H]1CC[C@H]2[C@@H]3C[C@@H](O)[C@@]4(O)C[C@@H](OCC(=O)N5CCOCC5)CC[C@]4(C)[C@H]3CC[C@]12C`, for which the EC50 worked out at 370 nM.

With `CC(C)CCC[C@@H](C)[C@H]1CC[C@H]2[C@@H]3[C@@H](O)C=C4C[C@@H](O)CC[C@]4(C)[C@H]3CC[C@]12C` [CHEBI:42989], the EC50 was 3400 nM.

`C[C@H](CNC(=O)N(C)C)[C@H]1CC[C@H]2[C@@H]3C[C@@H](O)[C@@]4(O)C[C@@H](OCC(=O)N5CCOCC5)CC[C@]4(C)[C@H]3CC[C@]12C`: the EC50 is 6800 nM.

On to `C[C@H](CCCC(C)(C)O)[C@H]1CC[C@H]2[C@@H]3CC=C4C[C@@H](OCC(=O)N5CCOCC5)CC[C@]4(C)[C@H]3CC[C@]12C`, for which the EC50 is 880 nM.

As to `C[C@H](CCCC(C)(C)O)[C@H]1CC[C@H]2[C@@H]3CCC4=CC(=O)CC[C@]4(C)[C@H]3CC[C@]12C`, the EC50 amounted to 4000 nM.

For `C[C@H](CCCC(C)(C)O)[C@H]1CC[C@H]2[C@@H]3C(=O)C=C4C[C@@H](O)CC[C@]4(C)[C@H]3CC[C@]12C`, the EC50 was determined as 1500 nM.

Regarding `CC(C)CCC[C@@H](C)[C@H]1CC[C@H]2[C@@H]3[C@@H](O)C=C4C[C@@H](OCCO)CC[C@]4(C)[C@H]3CC[C@]12C`, the EC50 was determined as 3400 nM.

On to `CC(C)CCC[C@@H](C)[C@H]1CC[C@H]2[C@@H]3C(=O)C=C4C[C@@H](OCC(=O)N5CCOCC5)CC[C@]4(C)[C@H]3CC[C@]12C`, for which the concentration giving a half-maximal response (EC50) was 290 nM.

`CCN(CC)CCO[C@H]1CC[C@@]2(C)C(=CC[C@H]3[C@@H]4CC[C@H]([C@H](C)CCCC(C)(C)O)[C@@]4(C)CC[C@@H]32)C1`: the EC50 was 9900 nM.

On to `CC(C)CCC[C@@H](C)[C@H]1CC[C@H]2[C@@H]3C[C@@H](O)[C@@]4(O)C[C@@H](OCC(=O)N5CCCCC5)CC[C@]4(C)[C@H]3CC[C@]12C`, for which the EC50 was found to be 1800 nM.

Turning to `CC(C)CCC[C@@H](C)[C@H]1CC[C@H]2[C@@H]3CC(=O)[C@@]4(O)C[C@@H](O)CC[C@]4(C)[C@H]3CC[C@]12C`, the EC50 turned out to be 1700 nM.

For `CC(C)CCC[C@@H](C)[C@H]1CC[C@H]2[C@@H]3C[C@@H](O)[C@@]4(O)C[C@@H](OCC(=O)N5CCOCC5)CC[C@]4(C)[C@H]3CC[C@]12C`, the EC50 was 150 nM.

In the case of `C[C@H](CCCC(C)(C)O)[C@H]1CC[C@H]2[C@@H]3[C@@H](O)C=C4C[C@@H](O)CC[C@]4(C)[C@H]3CC[C@]12C`, the EC50 was found to be 1900 nM.
